37 sequences from the array DNA melting data of Ke et al. (doi:10.1101/2024.01.08.574731) can be followed below.

The nature of data set [1]: folding enthalpy; higher = less favourable; fluorescence melt of hairpins on a sequencing array, two-state fit. To be noted: sodium 0.088 M. In a few lines:
(§1)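 With Cy3 and quencher oligos annealed, library hairpins on a sequenced MiSeq flow cell were imaged for Cy3 fluorescence in 50 mM Na-HEPES pH 8.0, 25 mM NaCl, in 2.5 °C steps up to 60 °C. Melting temperature and folding enthalpy were derived from bootstrapped two-state fits of signals normalised to pre-quench Cy3 and to control constructs. Four replicates were combined by inverse variance, with fitted temperatures raised by 9.35 °C to match UV melts.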

The nature of data set [2]: melting temperature; fluorescence melt of hairpins on a sequencing array, two-state fit, raised by 9.35 °C to match UV melts. To be noted: sodium 0.088 M. In short, it runs like this: as §1

On to GCGTCACGACGC ((((....)))), for which the folding enthalpy in data set [1] was -31.7 kcal/mol. The Tm in data set [2] was 58.6 °C.
The like results for GCGGCAGGAAACTACCGC ((((.((....)).)))) were, in that order, -41.2 kcal/mol and 53.1 °C.
With GCGAATACTCGC ((((....)))), the folding enthalpy in data set [1] was -22.1 kcal/mol. Also, in data set [2], the Tm came to 46.2 °C.
For GATCTACAGTTAGATC ((((((....)))))) the same measures were -29.3 kcal/mol and 38.3 °C.
For GAGCTCGGAAACGAGCCC (.(((((....))))).) the same measures were -7.56 kcal/mol and 59.5 °C.
The like results for GGGTGTGGAAACGCACTC (.(((.(....).))).) were, in that order, -24 kcal/mol and 47.9 °C.
On to GCGTACCCGAAAGGGCGC (((..(((....)))))), for which the folding enthalpy in data set [1] is -22.1 kcal/mol. For the same sequence, the Tm in data set [2] amounted to 56.4 °C.
For GATTCGGGAAACCGAACC (.(((((....))))).) the same measures were -13.7 kcal/mol and 40.2 °C.
For GCGGTTGGAAACAGCTGC ((.(.((....)).).)) the same measures were -25.9 kcal/mol and 52.3 °C.
The like results for GGTGGAGGAAACTCTGCC ((..(((....)))..)) were, in that order, -27 kcal/mol and 42 °C.
On to GAAGACGAAAGTCTCTTC ((((((....)))..))), for which the folding enthalpy in data set [1] is -23.9 kcal/mol. Also, in data set [2], the Tm turned out to be 51.6 °C.
The like results for GATACCGAAAGGTGTATC ((((((....)))..))) were, in that order, -14.8 kcal/mol and 35.9 °C.
The like results for GGATTCCGAAAGGAGTCC (((.(((....))).))) were, in that order, -41.6 kcal/mol and 55.6 °C.
The like results for GACCACGCGAAAGCGGTC (((..(((....)))))) were, in that order, -13.2 kcal/mol and 47.3 °C.
In the case of GATGACACGAAAGTGATC (((..(((....)))))), in data set [1], the folding enthalpy is -11.4 kcal/mol. For the same sequence, the Tm in data set [2] came to 30.9 °C.
For GCTCGTCGAAAGACAGC (((.(((....)))))) the same measures were -29.6 kcal/mol and 51.4 °C.
With GTTAGCGAAAGCTAAAC ((((((....))).))), in data set [1], the folding enthalpy was -13.7 kcal/mol. Further, the Tm in data set [2] was 46.5 °C.
For GCATCAGGAAACCAATGC ((((..(....)..)))) the same measures were -12.1 kcal/mol and 23.8 °C.
The like results for GGAGTGCGAAAGCATTCC (((.(((....))).))) were, in that order, -30.4 kcal/mol and 58.1 °C.
The like results for GCTTGCGGAAACGCAAAC (.(((((....))))).) were, in that order, -12.4 kcal/mol and 44.6 °C.
On to GAATATGGAAACGTATTC (((((.(....).))))), for which, in data set [1], the folding enthalpy was -25.3 kcal/mol. Besides, the Tm in data set [2] was 34.2 °C.
For GATCGTCATAACGATC ((((((....)))))) the same measures were -38.8 kcal/mol and 55 °C.
For GCGCCTGGAAACGGGTGC ((.((.(....).)).)) the same measures were -46.3 kcal/mol and 52.3 °C.
The like results for GATCATTCGCATGATC ((((((....)))))) were, in that order, -34 kcal/mol and 47.5 °C.
Consider GGTTTTGGAAACAAAATC (.(((((....))))).), for which the folding enthalpy in data set [1] is -33.4 kcal/mol. The Tm in data set [2] came out at 41.5 °C.
The like results for GAGTGAGGAAACCCACTC (((((.(....).))))) were, in that order, -33.8 kcal/mol and 44.5 °C.
In the case of GCACTGCGAAAGCATAGC ((..(((....)))..)), the folding enthalpy in data set [1] is -15.3 kcal/mol. In addition, the Tm in data set [2] was determined as 35.6 °C.
The like results for GTATCAGGAAACTGACAC ((.((((....)))).)) were, in that order, -22.7 kcal/mol and 32.1 °C.
For GTGGGCGAAAGCCGCAC ((((((....))).))) the same measures were -13.8 kcal/mol and 55.4 °C.
In the case of GCAACCCGAAAGGGTGC (((.(((....)))))), in data set [1], the folding enthalpy is -19.1 kcal/mol. The Tm in data set [2] was found to be 64.1 °C.
For GGTCAGGGAAACCTGATC (.(((((....))))).) the same measures were -27.2 kcal/mol and 48.5 °C.
Take GGTGAGGAAACTCACC ((((((....)))))): the folding enthalpy in data set [1] is -35 kcal/mol. Further, the Tm in data set [2] came to 61.6 °C.
For GCGTGAGGAAACTCACAC (.(((((....))))).) the same measures were -13.8 kcal/mol and 42.3 °C.
For GGTTGCGAAAGCAAGACC ((((((....)))..))), the folding enthalpy in data set [1] was -14.6 kcal/mol. The Tm in data set [2] is 44.2 °C.
The like results for GCTATCGGAAACGATAAC (.(((((....))))).) were, in that order, -17.4 kcal/mol and 34.5 °C.
As for GATCTACATCTAGATC ((((((....)))))), in data set [1], the folding enthalpy is -30.7 kcal/mol. The Tm in data set [2] came to 36.8 °C.
The like results for GTTGCACGAAAGTGAAC (((.(((....)))))) were, in that order, -14.1 kcal/mol and 39.2 °C.
